Usually IC50 stands for the concentration that gives 50% inhibition.

Calls of active or inactive are those of the source. The calls are words filed in the database; no cut-off is given here.

The test system of assay [1] is Leishmania amazonensis. Briefly: Induction of membrane potential depolarization in Leishmania amazonensis MHOM/BR/75/LTB0016 promastigotes assessed as reduction in mitochondrial membrane potential at 20 uM incubated for 24 hrs by JC1 dye based fluorescence assay. To be noted: MHOM/BR/75/LTB0016, 24 h, read-out: INH.
Assay [2] concerns Leishmania amazonensis. As to the kind of experiment: Induction of ultrastructural alterations in Leishmania amazonensis MHOM/BR/75/LTB0016 promastigotes assessed as appearance of endoplasmic profiles surrounding cellular structures and cytosolic vacuolization at 12 uM incubated for 24 hrs by transmission electron microscopy. In kind it is functional, organism-based. In a few lines: (§1)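 Promastigotes (5 × 10^6 cells/mL) were treated for 24 h at 26 °C in Schneider medium with compound at 12, 24 or 96 μM. They were fixed in 2.5% glutaraldehyde in 0.1 M cacodylate (pH 7.2) for 40 min and postfixed in 1% OsO4, 0.8% potassium ferricyanide and 2.5 mM CaCl2 for 20 min. Cells were acetone-dehydrated and resin-embedded. Ultrathin sections were stained with uranyl acetate and lead citrate and examined by transmission electron microscopy.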

Assay [3] relates to Leishmania amazonensis. As to the kind of experiment: Induction of ultrastructural alterations in Leishmania amazonensis MHOM/BR/75/LTB0016 promastigotes assessed as concentric membrane structures formation inside organelle at 12 to 96 uM incubated for 24 hrs by transmission electron microscopy. In kind it is functional, organism-based. In a few lines: as §1
The subject of assay [4] is Leishmania amazonensis. As to the kind of experiment: Induction of ultrastructural alterations in Leishmania amazonensis MHOM/BR/75/LTB0016 promastigotes assessed as rupture of trans-Golgi network at 24 uM incubated for 24 hrs by transmission electron microscopy.
Assay [5] deals with Leishmania amazonensis. As to the kind of experiment: Induction of intracellular ROS generation in Leishmania amazonensis MHOM/BR/75/LTB0016 promastigotes at 96 uM incubated for 24 hrs in presence of GSSG by H2DCFDA dye based assay. In kind it is functional, organism-based. In a few lines:
(§2)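 Cultures held GSH, GSSG or NAC (300 μM final, in PBS) together with 96 μM compound or 0.2% DMSO for 24 h at 26 °C in Schneider medium. Cells were then stained with H2DCFDA (20 μM, 20 min, 26 °C, in HBSS) and read by flow cytometry. Results are fold ROS increase versus control, mean ± SE of three experiments.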

The subject of assay [6] is Leishmania amazonensis. Briefly: Induction of membrane potential depolarization in Leishmania amazonensis MHOM/BR/75/LTB0016 promastigotes assessed as reduction in mitochondrial membrane potential at 96 uM incubated for 24 hrs by JC1 dye based fluorescence assay. In kind it is functional. The following applies: MHOM/BR/75/LTB0016, 24 h. In a few lines:
(§3)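 Promastigotes (5 × 10^6 cells/mL) were treated for 24 h with compound (3−96 μM) or 0.2% DMSO, then resuspended in HBSS at 1 × 10^7 cells/mL. They were stained with JC-1 (10 μg/mL, 10 min, 26 °C) and washed twice. Emission was read at 590 and 530 nm (excitation 480 nm), and the 590/530 ratio gives relative ΔΨm. FCCP 20 μM for 20 min served as positive control. Mean ± SE of three experiments.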

Assay [7] concerns Leishmania amazonensis. Briefly: Induction of ultrastructural alterations in Leishmania amazonensis MHOM/BR/75/LTB0016 promastigotes assessed as washed-out appearance of mitochondria matrix and loss of cristae at 96 uM incubated for 24 hrs by transmission electron microscopy. In kind it is functional, organism-based. The procedure, abridged: as §1
Assay [8] concerns Leishmania amazonensis. Briefly: Antiparasitic activity against Leishmania amazonensis MHOM/BR/75/LTB0016 promastigotes assessed as inhibition of cellular proliferation incubated for 24 hrs by CFSE staining based flow cytometry. Format: functional, organism-based. The procedure, abridged:
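Promastigotes (2.5 × 10^7 cells/mL) were washed in PBS and stained with 10 μM CFSE in PBS/0.1% albumin for 15 min at 26 °C. Staining was stopped with ice-cold medium. Cells were resuspended at 1.0 × 10^6 cells/mL with compound (3−96 μM) or 0.2% DMSO for 24 h at 26 °C. Fluorescence was read by flow cytometry. Histograms are representative of three experiments.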
In general terms: A flow cytometer gives signals particle by particle.

Assay [9] deals with Leishmania amazonensis. Briefly: Antiparasitic activity against Leishmania amazonensis MHOM/BR/75/LTB0016 promastigotes assessed as inhibition of cellular proliferation at 96 uM incubated for 24 hrs in presence of 300 uM GSH by Neubauer chamber based assay. Format: functional, organism-based. The procedure, abridged: (§4)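 Promastigotes were preincubated with GSH, GSSG or NAC (300 μM final, in PBS) and then grown 24 h at 26 °C in Schneider medium with 96 μM compound (in DMSO) or vehicle (0.2% DMSO). Proliferation was counted in a Neubauer chamber. Mean ± SE of three experiments.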

The subject of assay [10] is Leishmania amazonensis. As to the kind of experiment: Induction of membrane potential depolarization in Leishmania amazonensis MHOM/BR/75/LTB0016 promastigotes assessed as reduction in mitochondrial membrane potential incubated for 24 hrs by JC1 dye based fluorescence assay. In kind it is functional, organism-based. The procedure, abridged:
as §3

Assay [11] has as its system Leishmania amazonensis. Briefly: Induction of ultrastructural alterations in Leishmania amazonensis MHOM/BR/75/LTB0016 promastigotes assessed as inner mitochondrial membrane damage with washed-out matrix appearance and decreased matrix electron density at 12 to 96 uM incubated for 24 hrs by transmission electron microscopy. In kind it is functional, organism-based. The procedure, abridged:
as §1

Assay [12] relates to Leishmania amazonensis. Briefly: Induction of ultrastructural alterations in Leishmania amazonensis MHOM/BR/75/LTB0016 promastigotes assessed as extensive swelling of parasite mitochondria at 12 to 96 uM incubated for 24 hrs by transmission electron microscopy. In kind it is functional, organism-based. In a few lines: as §1
For assay [13], the system named is Leishmania amazonensis. As to the kind of experiment: Antiparasitic activity against Leishmania amazonensis MHOM/BR/75/LTB0016 promastigotes assessed as inhibition of cellular proliferation at 96 uM incubated for 24 hrs in presence of 300 uM NAC by Neubauer chamber based assay. In kind it is functional, organism-based. The procedure, abridged: as §4
The test system of assay [14] is Leishmania amazonensis. Briefly: Induction of intracellular ROS generation in Leishmania amazonensis MHOM/BR/75/LTB0016 promastigotes incubated for 24 hrs by H2DCFDA dye based assay. In kind it is functional, organism-based. In a few lines:
(§5)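 Promastigotes (5 × 10^6 cells/mL) were cultured 24 h at 26 °C with compound (3−96 μM) or vehicle, then resuspended in HBSS at 1 × 10^7 cells/mL. They were loaded with 20 μM H2DCFDA for 20 min at 26 °C and read by flow cytometry. Results are fold increase over control, mean ± SE of three experiments.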

The subject of assay [15] is Leishmania amazonensis. As to the kind of experiment: Induction of intracellular ROS generation in Leishmania amazonensis MHOM/BR/75/LTB0016 promastigotes at 96 uM incubated for 24 hrs in presence of NAC by H2DCFDA dye based assay. Format: functional, organism-based. The procedure, abridged: as §2
For assay [16], the system named is Leishmania amazonensis. As to the kind of experiment: Antiparasitic activity against Leishmania amazonensis MHOM/BR/75/LTB0016 promastigotes assessed as inhibition of cellular proliferation incubated for 24 hrs by Neubauer chamber based assay. Format: functional, organism-based. The procedure, abridged:
(§6)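 Strain MHOM/BR/75/LTB0016 promastigotes were grown at 26 °C in Schneider medium (pH 7.2) with 10% heat-inactivated FCS, penicillin and streptomycin. They were seeded at 1.0 × 10^6 cells/mL with compound (3−96 μM) or DMSO vehicle (0.2% final) for 24 h at 26 °C. Density was counted in a Neubauer chamber. IC50 came from logarithmic regression. Mean ± SE of three experiments.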

The test system of assay [17] is Leishmania amazonensis. As to the kind of experiment: Induction of intracellular ROS generation in Leishmania amazonensis MHOM/BR/75/LTB0016 promastigotes at 96 uM incubated for 24 hrs in presence of GSH by H2DCFDA dye based assay. In kind it is functional, organism-based. In a few lines: as §2
Assay [18] deals with Leishmania amazonensis. As to the kind of experiment: Antiparasitic activity against Leishmania amazonensis MHOM/BR/75/LTB0016 promastigotes assessed as inhibition of cellular proliferation incubated for 48 hrs by CFSE staining based flow cytometry. Format: functional, organism-based. To be noted: MHOM/BR/75/LTB0016, 48 h.
Assay [19] deals with Leishmania amazonensis. As to the kind of experiment: Induction of ultrastructural alterations in Leishmania amazonensis MHOM/BR/75/LTB0016 promastigotes assessed as cytoplasmic vacuolization at 12 uM incubated for 24 hrs by transmission electron microscopy.
Assay [20] deals with Leishmania amazonensis. As to the kind of experiment: Induction of intracellular ROS generation in Leishmania amazonensis MHOM/BR/75/LTB0016 promastigotes at 96 uM incubated for 24 hrs by H2DCFDA dye based assay. In kind it is functional. In a few lines:
as §5

The subject of assay [21] is Leishmania amazonensis. Briefly: Antiparasitic activity against Leishmania amazonensis MHOM/BR/75/LTB0016 promastigotes assessed as inhibition of cellular proliferation at 96 uM incubated for 24 hrs in presence of 300 uM GSSG by Neubauer chamber based assay. Format: functional, organism-based. In a few lines: as §4
The test system of assay [22] is Leishmania amazonensis. As to the kind of experiment: Antiparasitic activity against Leishmania amazonensis MHOM/BR/75/LTB0016 promastigotes assessed as inhibition of cellular proliferation at 96 uM incubated for 24 hrs by Neubauer chamber based assay. The following applies: MHOM/BR/75/LTB0016, 24 h. Format: functional. In a few lines: as §6
The next assay relates to Leishmania braziliensis. As to the kind of experiment: Induction of intracellular ROS generation in Leishmania braziliensis promastigotes at 500 uM incubated for 72 hrs by H2DCFDA dye based assay.
In assay [23] the test system is Leishmania amazonensis. As to the kind of experiment: Induction of intracellular ROS generation in Leishmania amazonensis MHOM/BR/75/LTB0016 promastigotes at 96 uM incubated for 48 hrs by H2DCFDA dye based assay. Format: functional.

As for `N#CC(C#N)=NNc1ccc(OC(F)(F)F)cc1`, in the assay on Leishmania amazonensis [1], the inhibition at 20 µM worked out at 79.8%.
For `O=c1cc(-c2ccc(O)cc2)oc2cc(O)cc(O)c12` [APIGENIN], the outcome in the assay on Leishmania amazonensis [2], with Leishmania amazonensis [3], in the assay on Leishmania amazonensis [4], in the assay with Leishmania amazonensis [5], in the assay with Leishmania amazonensis [7] and in the assay with Leishmania amazonensis [11] was Active. Besides, the outcome in the assay on Leishmania amazonensis [12], with Leishmania amazonensis [19] and in the assay on Leishmania amazonensis [21] was Active. Besides, the inhibition at 96 µM in the assay with Leishmania amazonensis [6] worked out at 78.3%; in the assay with Leishmania amazonensis [22], 75%. In addition, the inhibition result with Leishmania amazonensis [8] and in the assay on Leishmania amazonensis [16] was “Dose-dependent effect” each time. The result with Leishmania amazonensis [9], in the assay on Leishmania amazonensis [13], in the assay on Leishmania amazonensis [15] and in the assay on Leishmania amazonensis [17] was inactive. The Activity entry in the assay on Leishmania amazonensis [10] and in the assay with Leishmania amazonensis [14] was “Dose-dependent effect” each time. Also, the IC50 in the assay with Leishmania amazonensis [16] (MHOM/BR/75/LTB0016, 24 h) turned out to be 23.7 µM; with Leishmania amazonensis [18] it was 31.4 µM. The “fold change (FC)” value in the assay with Leishmania amazonensis [20] amounted to 2.9.
Turning to `O=C(O[C@@H]1Cc2c(O)cc(O)cc2O[C@@H]1c1cc(O)c(O)c(O)c1)c1cc(O)c(O)c(O)c1` [EPIGALOCATECHIN GALLATE], the “fold change (FC)” value in the assay on Leishmania braziliensis was determined as 2.9.
With `O=c1c(O)c(-c2ccc(O)c(O)c2)oc2cc(O)cc(O)c12` [QUERCETIN], in the assay with Leishmania amazonensis [23], the “fold change (FC)” value turned out to be 4.4.

These data come from ChEMBL document CHEMBL3580591, “Effect of Apigenin on Leishmania amazonensis Is Associated with Reactive Oxygen Species Production Followed by Mitochondrial Dysfunction” (J Nat Prod, 2015).
